Source: ChEMBL document CHEMBL3621164, “Discovery of Triazole CYP11B2 Inhibitors with in Vivo Activity in Rhesus Monkeys” (ACS Med Chem Lett, 2015)
pIC50: −log10 of the molar value.

How the values were obtained:
[1] = target: T1, Cytochrome P450 11B2, mitochondrial (Homo sapiens, UniProt P19099); assay: Inhibition of human CYP11B2 expressed in V79 cells assessed as aldosterone level after 3 hrs by HTRF assay in presence of 125 nM 11-deoxycorticosterone; assay type: cell-based
T1 sequence (P19099 whole entry): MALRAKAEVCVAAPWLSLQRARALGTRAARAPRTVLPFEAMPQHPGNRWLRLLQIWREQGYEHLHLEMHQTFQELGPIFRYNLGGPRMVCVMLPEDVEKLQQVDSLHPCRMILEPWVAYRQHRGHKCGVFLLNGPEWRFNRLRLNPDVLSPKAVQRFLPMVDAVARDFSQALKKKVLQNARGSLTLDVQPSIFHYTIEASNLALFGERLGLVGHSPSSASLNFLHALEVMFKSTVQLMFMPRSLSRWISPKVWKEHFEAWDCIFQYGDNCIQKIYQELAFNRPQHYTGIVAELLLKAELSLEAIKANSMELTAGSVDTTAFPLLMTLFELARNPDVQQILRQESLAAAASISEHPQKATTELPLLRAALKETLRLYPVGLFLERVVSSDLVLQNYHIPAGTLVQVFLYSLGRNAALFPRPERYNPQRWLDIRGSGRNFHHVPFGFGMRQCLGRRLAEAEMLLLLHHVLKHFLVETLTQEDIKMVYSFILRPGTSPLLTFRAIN

[2] = target: T2, Cytochrome P450 11B1, mitochondrial (Homo sapiens, UniProt P15538); assay: (§1) Inhibition of human CYP11B1 expressed in V79 cells assessed as cortisol level after 3 hrs by HTRF assay in presence of 250 nM 11-deoxycortisol; assay type: cell-based
T2 sequence (P15538 whole entry): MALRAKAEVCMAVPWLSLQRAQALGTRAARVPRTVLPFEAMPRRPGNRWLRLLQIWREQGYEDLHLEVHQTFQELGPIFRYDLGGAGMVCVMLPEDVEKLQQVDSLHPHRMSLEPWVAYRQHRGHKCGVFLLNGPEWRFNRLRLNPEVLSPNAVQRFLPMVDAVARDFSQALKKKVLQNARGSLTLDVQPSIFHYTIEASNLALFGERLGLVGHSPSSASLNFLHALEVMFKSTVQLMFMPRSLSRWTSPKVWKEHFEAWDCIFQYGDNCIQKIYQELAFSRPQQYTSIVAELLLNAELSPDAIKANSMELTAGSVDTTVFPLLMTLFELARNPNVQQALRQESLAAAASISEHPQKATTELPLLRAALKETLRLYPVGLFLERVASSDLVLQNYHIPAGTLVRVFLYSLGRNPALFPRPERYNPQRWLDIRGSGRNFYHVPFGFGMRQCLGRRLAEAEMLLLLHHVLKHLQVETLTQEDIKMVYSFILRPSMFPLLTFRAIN

[3] = organism: Homo sapiens; assay: Selectivity index, ratio IC50 for human CYP11B1 to IC50 for human CYP11B2
Summary of the method: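 Ratio of human CYP11B1 IC50 to human CYP11B2 IC50; each IC50 calculated from n ≥ 2 determinations.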

[4] = target: T3, Steroid 17-alpha-hydroxylase/17,20 lyase (Homo sapiens, UniProt P05093); assay: Inhibition of human CYP17 expressed in COS7 cells assessed as DHEA level after 3 hrs by EIA assay in presence of 360 nM 17-hydroxypregnenolone; assay type: cell-based, COS-7
T3 sequence (P05093 whole entry): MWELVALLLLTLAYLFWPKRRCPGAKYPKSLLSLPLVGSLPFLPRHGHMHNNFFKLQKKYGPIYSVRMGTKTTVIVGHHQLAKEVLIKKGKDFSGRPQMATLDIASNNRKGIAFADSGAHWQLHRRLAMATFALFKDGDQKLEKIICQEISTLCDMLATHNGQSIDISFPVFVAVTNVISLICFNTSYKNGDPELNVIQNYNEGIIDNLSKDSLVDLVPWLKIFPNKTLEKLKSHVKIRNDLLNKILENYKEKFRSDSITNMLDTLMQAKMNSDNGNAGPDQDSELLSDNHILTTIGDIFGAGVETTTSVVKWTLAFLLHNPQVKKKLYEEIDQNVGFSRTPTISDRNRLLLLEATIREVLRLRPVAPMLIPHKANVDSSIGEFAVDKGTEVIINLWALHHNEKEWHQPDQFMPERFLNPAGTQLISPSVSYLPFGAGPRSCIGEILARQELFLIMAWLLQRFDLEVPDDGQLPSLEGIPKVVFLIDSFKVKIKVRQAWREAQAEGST

[5] = target: T4, Aromatase (Homo sapiens, UniProt P11511); assay: Inhibition of human CYP19
T4 sequence (P11511 whole entry): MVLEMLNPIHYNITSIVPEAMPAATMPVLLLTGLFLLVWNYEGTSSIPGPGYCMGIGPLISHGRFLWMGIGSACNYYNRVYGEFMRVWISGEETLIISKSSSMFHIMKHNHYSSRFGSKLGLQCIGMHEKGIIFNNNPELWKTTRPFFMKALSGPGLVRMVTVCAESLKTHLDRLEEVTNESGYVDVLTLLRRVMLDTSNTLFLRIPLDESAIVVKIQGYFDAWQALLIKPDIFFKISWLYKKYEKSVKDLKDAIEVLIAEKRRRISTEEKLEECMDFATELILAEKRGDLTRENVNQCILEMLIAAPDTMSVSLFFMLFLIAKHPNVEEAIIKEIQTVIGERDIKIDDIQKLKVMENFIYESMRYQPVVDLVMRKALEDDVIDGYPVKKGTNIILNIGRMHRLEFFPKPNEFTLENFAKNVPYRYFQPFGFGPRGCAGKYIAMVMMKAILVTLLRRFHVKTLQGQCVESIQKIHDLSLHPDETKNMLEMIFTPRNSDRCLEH

[6] = target: Cytochrome P450 3A4 (Homo sapiens, UniProt P08684); assay: Inhibition of human CYP3A4; assay type: ADME
Sequence of Cytochrome P450 3A4 (P08684 whole entry): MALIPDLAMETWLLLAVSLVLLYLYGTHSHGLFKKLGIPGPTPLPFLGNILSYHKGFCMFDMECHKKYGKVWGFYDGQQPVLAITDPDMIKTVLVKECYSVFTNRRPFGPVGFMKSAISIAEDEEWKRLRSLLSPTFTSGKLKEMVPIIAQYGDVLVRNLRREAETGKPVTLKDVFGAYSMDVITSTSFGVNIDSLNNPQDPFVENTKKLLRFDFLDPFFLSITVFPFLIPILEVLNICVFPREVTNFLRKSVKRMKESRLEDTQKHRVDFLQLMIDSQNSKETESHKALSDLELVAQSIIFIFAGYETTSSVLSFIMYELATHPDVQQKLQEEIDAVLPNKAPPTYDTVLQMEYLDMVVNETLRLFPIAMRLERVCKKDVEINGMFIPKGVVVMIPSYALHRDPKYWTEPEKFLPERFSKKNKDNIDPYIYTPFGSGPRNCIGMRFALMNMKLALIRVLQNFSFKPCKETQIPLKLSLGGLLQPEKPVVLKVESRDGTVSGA

[7] = Intrinsic clearance in Sprague-Dawley rat liver microsomes by LC/MS method; assay type: ADME; conditions: read-out: CLH
[8] = Oral bioavailability in Sprague-Dawley rat at 2 mg/kg administered through gavage; assay type: ADME, organism-based; conditions: in vivo
[9] = tested on: Rattus norvegicus; assay: Dose normalized AUC in Sprague-Dawley rat at 2 mg/kg, po administered through gavage; assay type: ADME, organism-based; conditions: in vivo
[10] = Plasma clearance in Sprague-Dawley rat at 2 mg/kg, po administered through gavage by LC/MS/MS method; assay type: ADME, organism-based
[11] = Half life in Sprague-Dawley rat at 2 mg/kg, po administered through gavage by LC/MS/MS method; assay type: ADME, organism-based; conditions: in vivo
[12] = Inhibition of rhesus monkey CYP11B2 expressed in V79 cells assessed as aldosterone level after 3 hrs by HTRF assay in presence of 125 nM 11-deoxycorticosterone; assay type: cell-based; conditions: Macaca mulatta, V79, 3 h
[13] = target: T5, Cytochrome P450 11B2, mitochondrial (Rattus norvegicus, UniProt P30099); assay: Inhibition of rat CYP11B2 expressed in V79 cells assessed as aldosterone level after 3 hrs by HTRF assay in presence of 500 nM 11-deoxycorticosterone; assay type: cell-based; conditions: v79, 3 h
T5 sequence (P30099 whole entry): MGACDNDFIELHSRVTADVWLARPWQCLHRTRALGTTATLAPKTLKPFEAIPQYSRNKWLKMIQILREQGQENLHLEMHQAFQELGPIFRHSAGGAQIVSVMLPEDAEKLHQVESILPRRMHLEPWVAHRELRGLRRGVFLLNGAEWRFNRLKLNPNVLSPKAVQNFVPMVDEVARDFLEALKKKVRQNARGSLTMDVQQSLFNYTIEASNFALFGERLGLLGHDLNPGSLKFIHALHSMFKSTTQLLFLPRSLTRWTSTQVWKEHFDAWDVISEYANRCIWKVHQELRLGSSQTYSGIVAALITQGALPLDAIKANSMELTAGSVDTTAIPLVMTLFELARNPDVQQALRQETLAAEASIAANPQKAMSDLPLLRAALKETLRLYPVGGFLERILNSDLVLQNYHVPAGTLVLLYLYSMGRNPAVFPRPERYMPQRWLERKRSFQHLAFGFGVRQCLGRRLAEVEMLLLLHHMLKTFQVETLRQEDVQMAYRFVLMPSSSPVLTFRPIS

[14] = Lipophilicity, log D of the compound by HPLC; assay type: physicochemical
Summary of the method: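 Lipophilicity determined experimentally by HPLC.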

[15] = Plasma protein binding in Sprague-Dawley rat; assay type: ADME, cell-free
[16] = target: T6, CYP11B1 (Homo sapiens, UniProt P15538); assay: as §1; assay type: cell-based; conditions: human, V79 cells expressing human CYP11B1, probe 11-deoxycortisol (250 nM)
T6 sequence (P15538 whole entry): T2 sequence (P15538 whole entry)

Structure (SMILES) | pIC50 [1] | pIC50 [2] | Ratio IC50 [3] | further results
FC(F)(F)c1nnc2n1-c1ccc(-c3cccnc3)cc1CC2 | 6.30 | < 5.08 | > 16 | 
c1ccc(-c2nnc3n2-c2ccc(-c4cccnc4)cc2CC3)cc1 | 6.99 | 5.87 | 13 | pIC50 [4]: 7.08; pIC50 [5]: 7.68; pIC50 [6]: 4.44
Cc1nnc2n1-c1ccc(-c3cncc(C(=O)N(C)C)c3)cc1CC2 | < 5.08 | < 5.08 |  | 
COC(C)(C)c1cncc(-c2ccc3c(c2)CCc2nnc(C)n2-3)c1 | 7.72 | 6.66 |  | CLint scaled [7]: 107 mL/min/kg; bioavailability [8]: 10%; AUC/dose [9]: 0.03 µM·kg·h/mg; CL/F [10]: 177 mL/min/kg; half-life [11]: 18 min; pIC50 [4]: < 5.00; pIC50 [5]: 4.95; pIC50 [6]: < 4.30; pIC50 [12]: 8.52; inhibition (INH) [13]: Active
COC(=O)C(C)(C)c1cncc(-c2ccc3c(c2)CCc2nnc(C)n2-3)c1 | 7.72 | 6.50 |  | 
Cc1nnc2n1-c1ccc(-c3cncc(S(=O)(=O)c4ccccc4)c3)cc1CC2 | 7.40 | 5.82 |  | 
C[C@@](O)(c1cncc(-c2ccc3c(c2)CCc2nnc(C(F)(F)F)n2-3)c1)C(F)(F)F | 6.32 | < 5.08 | > 18 | logD [14]: 2.2
CC(C)(O)c1cncc(-c2ccc3c(c2)CCc2nnc(C(F)(F)F)n2-3)c1 | 6.28 | 5.83 | 3 | logD [14]: 1.5; CLint scaled [7]: < 20 mL/min/kg; bioavailability [8]: 83%; AUC/dose [9]: 3.87 µM·kg·h/mg; CL/F [10]: 10 mL/min/kg; half-life [11]: 174 min; fraction unbound [15]: 0.997
Cc1nnc2n1-c1ccc(-c3cncc(F)c3)cc1CC2 | 6.25 | < 5.00 |  | 
C[C@](O)(c1cncc(-c2ccc3c(c2)CCc2nnc(C(F)(F)F)n2-3)c1)C(F)(F)F | 6.34 | 6.05 | 2 | logD [14]: 2.2
c1cncc(-c2ccc3c(c2)CCc2nnc(C4CC4)n2-3)c1 | 6.31 | < 5.00 | > 21 | 
Cc1nnc2n1-c1ccc(-c3cncc(C(C)(C)O)c3)cc1CC2 | 6.55 | < 5.08 | > 29 | logD [14]: 0.6; CLint scaled [7]: < 20 mL/min/kg; bioavailability [8]: 19%; AUC/dose [9]: 0.19 µM·kg·h/mg; CL/F [10]: 50 mL/min/kg; half-life [11]: 90 min; pIC50 [12]: 7.47; inhibition (INH) [13]: Active
Cc1nnc2n1-c1ccc(-c3cccnc3)cc1CC2 | 6.37 | < 5.00 | > 24 | CLint scaled [7]: 55 mL/min/kg; bioavailability [8]: 6%; AUC/dose [9]: 0.1 µM·kg·h/mg; CL/F [10]: 38 mL/min/kg; half-life [11]: 12 min
CNC(=O)c1cncc(-c2ccc3c(c2)CCc2nnc(C)n2-3)c1 | < 5.08 | < 5.08 |  | 
c1cncc(-c2ccc3c(c2)CCc2nnc(C4CCCCC4)n2-3)c1 | 5.62 | < 5.08 | > 3 | 
Cc1nnc2n1-c1ccc(-c3cncc([C@@](C)(O)C(F)(F)F)c3)cc1CC2 | 6.96 | < 5.08 |  | logD [14]: 1.2
Cc1nnc2n1-c1ccc(-c3cncc4ccccc34)cc1CC2 | 8.30 |  |  | IC50 at 3 h [16]: 407 nM; CLint scaled [7]: 33 mL/min/kg; bioavailability [8]: 75%; AUC/dose [9]: 0.27 µM·kg·h/mg; CL/F [10]: 150 mL/min/kg; half-life [11]: 24 min
Cc1nnc2n1-c1ccc(-c3cncc(C(F)(F)F)c3)cc1CC2 | 6.31 | < 5.00 |  | 
Cc1nnc2n1-c1ccc(-c3cncc(S(C)(=O)=O)c3)cc1CC2 | < 5.08 | < 5.08 |  | 
c1cncc(-c2ccc3c(c2)CCc2nncn2-3)c1 | 6.52 | < 5.00 | > 33 | 
COC(=O)c1cncc(-c2ccc3c(c2)CCc2nnc(C)n2-3)c1 | 7.24 | 5.66 |  | pIC50 [4]: < 5.00; pIC50 [5]: < 5.00; pIC50 [6]: < 4.30
